Reference: ChEMBL document CHEMBL1153046, “Synthesis and antitumor activity of substituted triazolo[4,3-a]pyrimidin-6-sulfonamide with an incorporated thiazolidinone moiety” (2009)

Legend:
Assay type in all cases: functional
SF-268 = test: Antiproliferative activity against human SF268 cells assessed as cell growth at 100 uM after 48 hrs by alamar blue assay; conditions: SF-268, 48 h, read-out: Activity
Procedure, shortened: (§1)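 NCI three-cell-line primary screen. Cells are seeded and preincubated in microtiter plates. Compound is added at a single 10^-4 M concentration and cultures are incubated 48 h. The end-point is read with alamar blue. Results are given as percent growth relative to untreated control cells.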

NCI-H460 = test: Antiproliferative activity against human NCI-H460 cells assessed as cell growth at 100 uM after 48 hrs by alamar blue assay; conditions: NCI-H460, 48 h, read-out: Activity; procedure, shortened: as §1
MCF7 = test: Antiproliferative activity against human MCF7 cells assessed as cell growth at 100 uM after 48 hrs by alamar blue assay; conditions: MCF7, 48 h, read-out: Activity; procedure, shortened: as §1

In the case of `COc1ccc(/C=N/c2nc3[nH]nc(C)n3c(=O)c2S(=O)(=O)NN2C(=O)C(CN3CCOCC3)SC2c2ccc(Cl)cc2)cc1` (stereo not drawn), the growth at 100 µM (SF-268) is reported as 95%, the growth at 100 µM (NCI-H460) is reported as 68% and the growth at 100 µM (MCF7) is reported as 94%.

Work on `COc1ccc(/C=N/c2nc3[nH]nc(C)n3c(=O)c2S(=O)(=O)NN2C(=O)C(CN3CCOCC3)SC2c2ccc(C)cc2)cc1` (stereo not drawn) yielded a growth at 100 µM (SF-268) of 82%, a growth at 100 µM (NCI-H460) of 63% and a growth at 100 µM (MCF7) of 67%.

For `COc1ccc(/C=N/c2nc3[nH]nc(C)n3c(=O)c2S(=O)(=O)NN2C(=O)C(CN3CCN(C)CC3)SC2c2ccc(C)cc2)cc1` (stereo not drawn), the growth at 100 µM (SF-268) was 102%, the growth at 100 µM (NCI-H460) was 109% and the growth at 100 µM (MCF7) was 55%.

With `COc1ccc(/C=N/c2nc3[nH]nc(C)n3c(=O)c2S(=O)(=O)Nc2ccc(Cl)cc2)cc1` the growth at 100 µM (SF-268) was 87%, the growth at 100 µM (NCI-H460) was 102% and the growth at 100 µM (MCF7) was 87%.

With `COc1ccc(/C=N/c2nc3[nH]nc(C)n3c(=O)c2S(=O)(=O)NN2C(=O)C(CN3CCN(C)CC3)SC2c2ccc(Cl)cc2)cc1` (stereo not drawn) the growth at 100 µM (SF-268) was 106%, the growth at 100 µM (NCI-H460) was 86% and the growth at 100 µM (MCF7) was 102%.

Molecule `COc1ccc(/C=N/c2nc3[nH]nc(C)n3c(=O)c2S(=O)(=O)Nc2ccc(C)cc2)cc1` has a growth at 100 µM (SF-268) of 85%, a growth at 100 µM (NCI-H460) of 89% and a growth at 100 µM (MCF7) of 83%.

Molecule `COc1ccc(/C=N/c2nc3[nH]nc(C)n3c(=O)c2S(=O)(=O)NN2C(=O)CSC2c2ccc(Cl)cc2)cc1` (stereo not drawn) has a growth at 100 µM (SF-268) of 84%, a growth at 100 µM (NCI-H460) of 88% and a growth at 100 µM (MCF7) of 90%.

`COc1ccc(/C=N/c2nc3[nH]nc(C)n3c(=O)c2S(=O)(=O)NN2C(=O)CSC2c2cccs2)cc1` (stereo not drawn) gave a growth at 100 µM (SF-268) of 98%, a growth at 100 µM (NCI-H460) of 106% and a growth at 100 µM (MCF7) of 89%.

Molecule `COc1ccc(/C=N/c2nc3[nH]nc(C)n3c(=O)c2S(=O)(=O)N/N=C/c2ccc(C)cc2)cc1` has a growth at 100 µM (SF-268) of 93%, a growth at 100 µM (NCI-H460) of 83% and a growth at 100 µM (MCF7) of 87%.

`COc1ccc(/C=N/NS(=O)(=O)c2c(/N=C/c3ccc(OC)cc3)nc3[nH]nc(C)n3c2=O)cc1` gave a growth at 100 µM (SF-268) of 85%, a growth at 100 µM (NCI-H460) of 55% and a growth at 100 µM (MCF7) of 83%.

`COc1ccc(/C=N/c2nc3[nH]nc(C)n3c(=O)c2S(=O)(=O)NN2C(=O)CSC2c2ccc(OC)cc2)cc1` (stereo not drawn) showed a growth at 100 µM (SF-268) of 94%, a growth at 100 µM (NCI-H460) of 118% and a growth at 100 µM (MCF7) of 91%.

With `COc1ccc(/C=N/c2nc3[nH]nc(C)n3c(=O)c2S(=O)(=O)N/N=C/c2cccs2)cc1` the growth at 100 µM (SF-268) was 62%, the growth at 100 µM (NCI-H460) was 13% and the growth at 100 µM (MCF7) was 66%.

`COc1ccc(/C=N/c2nc3[nH]nc(C)n3c(=O)c2S(=O)(=O)Nc2ccc(OC)cc2)cc1` showed a growth at 100 µM (SF-268) of 91%, a growth at 100 µM (NCI-H460) of 82% and a growth at 100 µM (MCF7) of 86%.

Work on `COc1ccc(/C=N/c2nc3[nH]nc(C)n3c(=O)c2S(=O)(=O)N/N=C/c2ccc(Cl)cc2)cc1` yielded a growth at 100 µM (SF-268) of 101%, a growth at 100 µM (NCI-H460) of 73% and a growth at 100 µM (MCF7) of 93%.

`COc1ccc(/C=N/c2nc3[nH]nc(C)n3c(=O)c2S(=O)(=O)NN)cc1` gave a growth at 100 µM (SF-268) of 55%, a growth at 100 µM (NCI-H460) of 45% and a growth at 100 µM (MCF7) of 43%.

Work on `COc1ccc(/C=N/c2nc3[nH]nc(C)n3c(=O)c2S(=O)(=O)NN2C(=O)CSC2c2ccc(C)cc2)cc1` (stereo not drawn) yielded a growth at 100 µM (SF-268) of 63%, a growth at 100 µM (NCI-H460) of 67% and a growth at 100 µM (MCF7) of 72%.
